# Assays:
# [1] = test system: Mycobacterium tuberculosis; assay: Binding affinity to Mycobacterium tuberculosis InhA:NAD+ complex expressed in Escherichia coli BL21(DE3)pLysS assessed as residence time
# [2] = Octanol-phosphate buffer partition coefficient, log D of the compound at pH 7.4; type: physicochemical; details: octanol/water
# Method in brief: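 Partitioning between octanol and pH 7.4 phosphate buffer, with the carbon-11 radiolabel used to report drug concentration in each phase.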
# [3] = Plasma protein binding in baboon after 10 mins; type: ADME, cell-free; details: papio anubis
# [4] = test system: Mycobacterium tuberculosis; assay: Binding affinity to Mycobacterium tuberculosis InhA assessed as residence time
# Brain = assay: Drug uptake in iv dosed baboon brain measured over 15 to 90 mins by PET image analysis; type: ADME, organism-based; details: papio anubis, in vivo
# Method in brief: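 Baboon PET after i.v. radiolabelled drug, with images acquired for 90 min. Dose-corrected coronal images were summed over 15–90 min. Time-activity curves came from manually drawn regions of interest.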
# Spleen [5] = assay: Drug uptake in mouse spleen pretreated with unlabelled compound for 1 hr followed by radiolabeled compound treatment measured after 20 mins by PET image analysis; type: ADME, tissue-based; details: in vivo
# Method in brief: (§1)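 Mice received a 200 mg/kg predose of unlabelled compound 1 h before [11C]-tracer injection. Tissue radioactivity was read 20 min after the tracer and given as % injected dose/gram, mean ± SD of three animals.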
# Lung [6] = assay: Drug uptake in mouse lung pretreated with unlabelled compound for 1 hr followed by radiolabeled compound treatment measured after 20 mins by PET image analysis; type: ADME, tissue-based; details: in vivo; method in brief: as §1
# [7] = Drug uptake in iv dosed baboon heart measured over 90 mins by PET image analysis; type: ADME, organism-based; details: papio anubis, in vivo, 1.5 h
# Method in brief: (§2)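 Dynamic PET scan of baboons over 90 min after i.v. [11C]-labelled radiotracer. Peripheral organ time-activity curves were derived from regions of interest drawn manually on the images.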
# [8] = Drug uptake in iv dosed baboon lung measured over 90 mins by PET image analysis; type: ADME, organism-based; details: papio anubis, in vivo, 1.5 h; method in brief: as §2
# [9] = Drug uptake in iv dosed baboon blood measured over 90 mins by PET image analysis; type: ADME, organism-based; details: papio anubis, in vivo, 1.5 h; method in brief: as §2
# [10] = Drug uptake in iv dosed baboon liver measured over 90 mins by PET image analysis; type: ADME, organism-based; details: papio anubis, in vivo, 1.5 h; method in brief: as §2
# [11] = Drug uptake in iv dosed baboon kidney measured over 90 mins by PET image analysis; type: ADME, organism-based; details: papio anubis, in vivo, 1.5 h; method in brief: as §2
# [12] = Drug uptake in iv dosed baboon spleen measured over 90 mins by PET image analysis; type: ADME, organism-based; details: papio anubis, in vivo, 1.5 h; method in brief: as §2
# [13] = Drug uptake in iv dosed baboon gallbladder measured over 90 to 120 mins by PET image analysis; type: ADME, organism-based, Gall bladder; details: papio anubis, in vivo
# Spleen [14] = assay: Drug uptake in mouse spleen measured at 20 mins; type: ADME, tissue-based; details: in vivo
# Method in brief: (§3)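 Healthy mice were injected with [11C]-labelled tracer. Tissue radioactivity was measured at 20, 40 and 60 min post-injection and expressed as % injected dose/gram. Values are mean ± SD of three animals.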
# Spleen [15] = assay: Drug uptake in mouse spleen measured at 40 mins; type: ADME, tissue-based; details: in vivo; method in brief: as §3
# Spleen [16] = assay: Drug uptake in mouse spleen measured at 60 mins; type: ADME, tissue-based; details: in vivo, 1 h; method in brief: as §3
# Kidney [17] = assay: Drug uptake in mouse kidney measured at 20 mins; type: ADME, tissue-based; details: in vivo; method in brief: as §3
# Kidney [18] = assay: Drug uptake in mouse kidney measured at 40 mins; type: ADME, tissue-based; details: in vivo; method in brief: as §3
# Kidney [19] = assay: Drug uptake in mouse kidney measured at 60 mins; type: ADME, tissue-based; details: in vivo, 1 h; method in brief: as §3
# Liver [20] = assay: Drug uptake in mouse liver measured at 40 mins; type: ADME, tissue-based; details: in vivo; method in brief: as §3
# Liver [21] = assay: Drug uptake in mouse liver measured at 60 mins; type: ADME, tissue-based; details: in vivo, 1 h; method in brief: as §3
# Lung [22] = assay: Drug uptake in mouse lung measured at 20 mins; type: ADME, tissue-based; details: in vivo; method in brief: as §3
# Lung [23] = assay: Drug uptake in mouse lung measured at 40 mins; type: ADME, tissue-based; details: in vivo; method in brief: as §3
# Lung [24] = assay: Drug uptake in mouse lung measured at 60 mins; type: ADME, tissue-based; details: in vivo, 1 h; method in brief: as §3
# Blood [25] = assay: Drug uptake in mouse blood measured at 20 mins; type: ADME, tissue-based; method in brief: as §3
# Blood [26] = assay: Drug uptake in mouse blood measured at 40 mins; type: ADME, tissue-based; method in brief: as §3
# Blood [27] = assay: Drug uptake in mouse blood measured at 60 mins; type: ADME, tissue-based; details: 1 h; method in brief: as §3
smiles,measurement,setting,value
CCCCCCc1ccc(Oc2ccccc2C)c(O)c1,TIME,[1],0.4 h
same,logD,[2],3.65
same,PPB,[3],99.76%
NC(=O)C1=CN([C@@H]2O[C@H](COP(=O)(O)OP(=O)(O)OC[C@H]3O[C@@H](n4cnc5c(N)ncnc54)[C@H](O)[C@@H]3O)[C@@H](O)[C@H]2O)C=C[C@@H]1C(=O)c1ccncc1,TIME,[4],1 h
CCCCCCc1ccc(Oc2ccccc2[11C]#N)c(O)c1,Drug uptake,Brain,Active
CCCCCCc1ccc(Oc2ccccc2[11CH3])c(O)c1,Drug uptake,Spleen [5],Active
same,Drug uptake,Lung [6],Active
same,Drug uptake,[7],Not Active
same,Drug uptake,[8],Not Active
same,Drug uptake,[9],Not Active
same,Drug uptake,[10],Active
same,Drug uptake,[11],Active
same,Drug uptake,[12],Active
same,Drug uptake,[13],Active
same,Drug uptake,Brain,Active
same,Drug uptake,Spleen [14],1.82 %ID/cc
same,Drug uptake,Spleen [15],0.93 %ID/cc
same,Drug uptake,Spleen [16],0.21 %ID/cc
same,Drug uptake,Kidney [17],2.21 %ID/cc
same,Drug uptake,Kidney [18],1.45 %ID/cc
same,Drug uptake,Kidney [19],0.31 %ID/cc
same,Drug uptake,Liver [20],15.7 %ID/cc
same,Drug uptake,Liver [21],14.09 %ID/cc
same,Drug uptake,Lung [22],1.36 %ID/cc
same,Drug uptake,Lung [23],1.26 %ID/cc
same,Drug uptake,Lung [24],1.35 %ID/cc
same,Drug uptake,Blood [25],1.7 %ID/cc
same,Drug uptake,Blood [26],1.46 %ID/cc
same,Drug uptake,Blood [27],0.55 %ID/cc

# Source: ChEMBL document CHEMBL3632514, “Radiolabelling and positron emission tomography of PT70, a time-dependent inhibitor of InhA, the Mycobacterium tuberculosis enoyl-ACP reductase” (Bioorg Med Chem Lett, 2015)
